The text below walks through data of ChEMBL document CHEMBL5055621, “Synthesis and Characterization of the Novel Rodent-Active and CNS-Penetrant P2X7 Receptor Antagonist Lu AF27139” (J Med Chem, 2021).

In series [1] the target is T1, P2X purinoceptor 7 (Rattus norvegicus, UniProt Q64663).
T1 sequence (Q64663 whole entry): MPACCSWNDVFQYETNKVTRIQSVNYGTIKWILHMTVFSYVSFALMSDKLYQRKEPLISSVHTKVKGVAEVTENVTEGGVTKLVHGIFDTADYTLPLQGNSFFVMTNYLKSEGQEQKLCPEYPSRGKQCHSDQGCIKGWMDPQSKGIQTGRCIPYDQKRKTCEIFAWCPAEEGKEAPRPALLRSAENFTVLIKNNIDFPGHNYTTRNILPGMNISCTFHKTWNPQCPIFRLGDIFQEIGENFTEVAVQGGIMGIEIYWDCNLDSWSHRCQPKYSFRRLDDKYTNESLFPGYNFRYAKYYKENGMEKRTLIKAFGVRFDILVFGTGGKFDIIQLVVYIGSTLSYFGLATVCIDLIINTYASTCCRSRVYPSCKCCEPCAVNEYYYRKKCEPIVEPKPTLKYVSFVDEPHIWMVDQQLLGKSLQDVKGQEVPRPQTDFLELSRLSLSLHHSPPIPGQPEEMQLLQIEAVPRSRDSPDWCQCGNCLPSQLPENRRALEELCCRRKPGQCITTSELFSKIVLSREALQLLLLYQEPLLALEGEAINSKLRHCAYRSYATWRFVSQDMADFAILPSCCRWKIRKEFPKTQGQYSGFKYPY
Nature of the series: Antagonist activity at rat P2X7 receptor expressed in HEK293 cells assessed as inhibition of BzATP-induced calcium-flux measured after 60 mins by FLIPR analysis. It is filed as cell-based. Put shortly:
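Stable rat or mouse P2X7 HEK293 cells in HBSS/20 mM HEPES/2.5 mM probenecid/0.05% BSA, pH 7.4, were loaded with Fluo-4 NW (37 °C 30 min, RT 30 min). After 30 min at RT, calcium fluorescence was read by FLIPR; n ≥ 3.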

Series [2] concerns the target T2, P2X purinoceptor 7 (Homo sapiens, UniProt Q99572).
T2 sequence (Q99572 whole entry): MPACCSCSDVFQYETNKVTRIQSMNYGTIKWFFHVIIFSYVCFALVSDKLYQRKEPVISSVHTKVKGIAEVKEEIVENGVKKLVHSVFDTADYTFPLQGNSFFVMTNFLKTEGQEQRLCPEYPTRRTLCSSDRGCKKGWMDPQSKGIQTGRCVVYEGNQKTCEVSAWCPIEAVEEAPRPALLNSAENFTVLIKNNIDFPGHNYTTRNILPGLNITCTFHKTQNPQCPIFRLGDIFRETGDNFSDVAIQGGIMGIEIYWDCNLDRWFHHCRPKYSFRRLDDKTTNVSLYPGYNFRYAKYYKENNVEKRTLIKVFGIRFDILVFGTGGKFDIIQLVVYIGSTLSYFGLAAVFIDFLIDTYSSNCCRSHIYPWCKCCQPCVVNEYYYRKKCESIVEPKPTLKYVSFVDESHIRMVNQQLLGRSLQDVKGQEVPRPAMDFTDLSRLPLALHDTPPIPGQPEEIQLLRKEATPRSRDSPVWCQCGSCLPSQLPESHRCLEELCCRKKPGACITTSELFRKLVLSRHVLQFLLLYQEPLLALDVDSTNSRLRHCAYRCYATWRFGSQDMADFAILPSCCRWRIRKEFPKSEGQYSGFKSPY
In words: Displacement of [3H]-A-804598 from human P2X7 receptor expressed in HEK293 cell membrane by in vitro binding assay. The series is classed as cell membranes.

Series [3] deals with T1, P2X purinoceptor 7. Nature of the series: Displacement of [3H]-A-804598 from rat P2X7 receptor expressed in HEK293 cell membrane by in vitro binding assay. It is filed as cell membranes.
The nature of series [4]: Inhibition of BzATP-induced current in rat primary microglia cells measured after repeated BzATP treatment at -60 mV at 30 nM by whole cell patch clamp assay relative to control. The series is classed as functional. Put shortly:
(§1)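 Rat primary microglia were whole-cell patch-clamped at −60 mV (external pH 7.4 with 1.8 mM CaCl2; CsCl/EGTA internal pH 7.2). Currents came from 10 s applications of 300 μM BzATP, applied repeatedly. Compound was applied by gravity via capillary for 60 s, and inhibition was taken relative to the control response.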
For orientation: The patch-clamp technique gives a direct electrical read-out from membranes.

The nature of series [5]: Inhibition of BzATP-induced current in rat primary microglia cells measured after repeated BzATP treatment at -60 mV at 100 nM by whole cell patch clamp assay relative to control. It is filed as functional. Put shortly:
as §1

Series [6] in a line: Metabolic stability in rat hepatocytes assessed as intrinsic clearance at 1 uM measured after 2 hrs. It is filed as ADME, cell-based, Hepatocyte. As to conditions: read-out: CLH (converted); call rule not given here.
The target of series [7] is T3, Cytochrome P450 2C9 (Homo sapiens, UniProt P11712). Nature of the series: Inhibition of CYP2C9 (unknown origin) upto 25 uM. It is filed as ADME.
T3 sequence (P11712 whole entry): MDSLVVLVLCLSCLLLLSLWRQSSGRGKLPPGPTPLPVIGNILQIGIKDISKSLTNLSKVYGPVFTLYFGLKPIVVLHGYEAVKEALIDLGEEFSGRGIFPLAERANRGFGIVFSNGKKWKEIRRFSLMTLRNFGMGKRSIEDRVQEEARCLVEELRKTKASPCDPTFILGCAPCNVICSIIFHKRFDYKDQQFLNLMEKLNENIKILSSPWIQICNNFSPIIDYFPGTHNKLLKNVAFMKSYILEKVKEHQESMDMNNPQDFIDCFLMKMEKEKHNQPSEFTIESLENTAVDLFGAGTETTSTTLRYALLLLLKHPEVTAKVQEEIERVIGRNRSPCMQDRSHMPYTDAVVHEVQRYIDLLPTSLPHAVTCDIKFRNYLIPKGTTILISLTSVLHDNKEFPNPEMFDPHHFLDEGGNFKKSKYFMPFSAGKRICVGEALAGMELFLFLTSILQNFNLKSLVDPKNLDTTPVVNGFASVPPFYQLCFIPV
Series [8] deals with T3, Cytochrome P450 2C9. Nature of the series: Time dependent inhibition of CYP2C9 (unknown origin) upto 25 uM. It is filed as ADME.
Series [9] concerns the target Cytochrome P450 2C19 (Homo sapiens, UniProt P33261). Nature of the series: Inhibition of CYP2C19 (unknown origin) upto 25 uM. It is filed as ADME.
For series [10], the target named is Cytochrome P450 2D6 (Homo sapiens, UniProt P10635). Nature of the series: Inhibition of CYP2D6 (unknown origin) upto 25 uM. The series is classed as ADME.
Sequence of Cytochrome P450 2D6 (P10635 whole entry): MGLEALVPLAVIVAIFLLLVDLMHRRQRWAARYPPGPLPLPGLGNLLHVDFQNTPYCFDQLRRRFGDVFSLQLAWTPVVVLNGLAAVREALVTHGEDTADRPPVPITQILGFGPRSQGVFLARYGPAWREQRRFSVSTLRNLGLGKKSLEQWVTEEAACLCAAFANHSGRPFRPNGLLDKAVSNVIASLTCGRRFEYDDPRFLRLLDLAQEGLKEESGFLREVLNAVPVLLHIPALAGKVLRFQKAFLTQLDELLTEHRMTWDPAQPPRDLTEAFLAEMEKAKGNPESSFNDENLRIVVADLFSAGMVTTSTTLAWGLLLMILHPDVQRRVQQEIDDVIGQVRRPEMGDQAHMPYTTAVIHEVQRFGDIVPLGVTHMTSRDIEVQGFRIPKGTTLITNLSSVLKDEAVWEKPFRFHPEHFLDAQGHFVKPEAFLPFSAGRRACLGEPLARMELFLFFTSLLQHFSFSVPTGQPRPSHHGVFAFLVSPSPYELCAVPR
The nature of series [11]: Volume of distribution at steady state in rat at 1 mg/kg, iv and 2 mg/kg, po. As to conditions: in vivo. The series is classed as ADME, organism-based. In short, it runs like this:
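Plasma concentration–time profiles were obtained in rats after an iv dose of 1 mg/kg and a po dose of 2 mg/kg. Parameters were estimated by noncompartmental analysis. In vivo work used male Sprague–Dawley rats of 150−200 g unless noted otherwise.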

The nature of series [12]: Cmax in rat at 2 mg/kg, po. It is filed as ADME, organism-based. On the set-up: dose 2 mg/kg, route po. As to conditions: in vivo. Put shortly: (§2)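 Rats received 1 mg/kg iv or 2 mg/kg po. The plasma concentration–time profile was analysed by a noncompartmental model to give half-life, Cmax, Tmax and absolute oral bioavailability.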
Series [13] is described as follows: Absolute oral bioavailability in rat at 2 mg/kg. It is filed as ADME, organism-based. Particulars: in vivo. Put shortly: as §2
Series [14] is described as follows: Free plasma concentration in rat at 10 mg/kg, po after 1 hr by ex vivo equilibrium dialysis. It is filed as ADME, organism-based. Put shortly: (§3)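 Male Sprague–Dawley rats were dosed orally at 1–100 mg/kg, and total plasma concentration was measured at 1 and 2 h. This was multiplied by fraction unbound from ex vivo equilibrium dialysis; mean ± SEM, n = 3 animals.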

Series [15] is described as follows: Free plasma concentration in rat at 30 mg/kg, po after 1 hr by ex vivo equilibrium dialysis. The series is classed as ADME, organism-based. In short, it runs like this: as §3
For orientation: In equilibrium dialysis free small molecules cross a membrane that holds back macromolecules.

The nature of series [16]: Free plasma concentration in rat at 30 mg/kg, po after 2 hrs by ex vivo equilibrium dialysis. The series is classed as ADME, organism-based. In short, it runs like this: as §3
Series [17] in a line: Free plasma concentration in rat at 100 mg/kg, po after 2 hrs by ex vivo equilibrium dialysis. It is filed as ADME, organism-based. In short, it runs like this:
as §3

Series [18] concerns the target Voltage-dependent L-type calcium channel subunit alpha-1C (Homo sapiens, UniProt Q13936). Nature of the series: Inhibition of human Cav1.2 at 10 uM. Put shortly: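 Human Nav1.5, Cav1.2 and KCNQ1/minK channels were tested at 10 μM.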
Series [19] is described as follows: Cmax in male rat at 150 mg/kg, po after 7 days. The series is classed as ADME, organism-based. On the set-up: dose 150 mg/kg, time 7 day, route po. Particulars: in vivo.
Series [20] can be described thus: in vitro. As to conditions: human, liver microsomes.
The nature of series [21]: Cmax in female mouse at 100 mg/kg, po after 14 days. As to conditions: in vivo.

As usually defined, the IC50 is the concentration needed to halve the response being measured. The Ki is a dissociation constant, usually derived from enzyme kinetics or from competition with a known ligand. Lower therefore signals tighter binding. The inhibition is the percentage by which the read-out fell short of the control. A high value points to a strong effect. Usually Cmax stands for the peak of the concentration-time curve. A word on the bioavailability: it is the share of a dose that reaches the circulation, judged against a reference dose that is usually intravenous. A low value points to poor availability.

Sequence of Cytochrome P450 2C19 (P33261 whole entry): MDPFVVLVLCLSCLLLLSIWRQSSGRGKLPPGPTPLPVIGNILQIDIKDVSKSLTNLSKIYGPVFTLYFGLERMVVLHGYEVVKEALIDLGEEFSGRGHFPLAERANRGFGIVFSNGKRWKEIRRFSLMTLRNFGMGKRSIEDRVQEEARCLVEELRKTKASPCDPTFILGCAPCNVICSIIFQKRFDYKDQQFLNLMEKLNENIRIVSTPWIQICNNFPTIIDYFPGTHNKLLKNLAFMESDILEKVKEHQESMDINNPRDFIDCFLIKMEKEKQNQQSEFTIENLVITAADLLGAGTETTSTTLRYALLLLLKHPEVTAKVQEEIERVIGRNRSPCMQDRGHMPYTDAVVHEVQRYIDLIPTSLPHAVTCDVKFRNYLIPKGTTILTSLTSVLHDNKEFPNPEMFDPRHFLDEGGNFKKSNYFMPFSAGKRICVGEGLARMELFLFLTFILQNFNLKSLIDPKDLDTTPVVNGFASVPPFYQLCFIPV
Sequence of Voltage-dependent L-type calcium channel subunit alpha-1C (Q13936 whole entry): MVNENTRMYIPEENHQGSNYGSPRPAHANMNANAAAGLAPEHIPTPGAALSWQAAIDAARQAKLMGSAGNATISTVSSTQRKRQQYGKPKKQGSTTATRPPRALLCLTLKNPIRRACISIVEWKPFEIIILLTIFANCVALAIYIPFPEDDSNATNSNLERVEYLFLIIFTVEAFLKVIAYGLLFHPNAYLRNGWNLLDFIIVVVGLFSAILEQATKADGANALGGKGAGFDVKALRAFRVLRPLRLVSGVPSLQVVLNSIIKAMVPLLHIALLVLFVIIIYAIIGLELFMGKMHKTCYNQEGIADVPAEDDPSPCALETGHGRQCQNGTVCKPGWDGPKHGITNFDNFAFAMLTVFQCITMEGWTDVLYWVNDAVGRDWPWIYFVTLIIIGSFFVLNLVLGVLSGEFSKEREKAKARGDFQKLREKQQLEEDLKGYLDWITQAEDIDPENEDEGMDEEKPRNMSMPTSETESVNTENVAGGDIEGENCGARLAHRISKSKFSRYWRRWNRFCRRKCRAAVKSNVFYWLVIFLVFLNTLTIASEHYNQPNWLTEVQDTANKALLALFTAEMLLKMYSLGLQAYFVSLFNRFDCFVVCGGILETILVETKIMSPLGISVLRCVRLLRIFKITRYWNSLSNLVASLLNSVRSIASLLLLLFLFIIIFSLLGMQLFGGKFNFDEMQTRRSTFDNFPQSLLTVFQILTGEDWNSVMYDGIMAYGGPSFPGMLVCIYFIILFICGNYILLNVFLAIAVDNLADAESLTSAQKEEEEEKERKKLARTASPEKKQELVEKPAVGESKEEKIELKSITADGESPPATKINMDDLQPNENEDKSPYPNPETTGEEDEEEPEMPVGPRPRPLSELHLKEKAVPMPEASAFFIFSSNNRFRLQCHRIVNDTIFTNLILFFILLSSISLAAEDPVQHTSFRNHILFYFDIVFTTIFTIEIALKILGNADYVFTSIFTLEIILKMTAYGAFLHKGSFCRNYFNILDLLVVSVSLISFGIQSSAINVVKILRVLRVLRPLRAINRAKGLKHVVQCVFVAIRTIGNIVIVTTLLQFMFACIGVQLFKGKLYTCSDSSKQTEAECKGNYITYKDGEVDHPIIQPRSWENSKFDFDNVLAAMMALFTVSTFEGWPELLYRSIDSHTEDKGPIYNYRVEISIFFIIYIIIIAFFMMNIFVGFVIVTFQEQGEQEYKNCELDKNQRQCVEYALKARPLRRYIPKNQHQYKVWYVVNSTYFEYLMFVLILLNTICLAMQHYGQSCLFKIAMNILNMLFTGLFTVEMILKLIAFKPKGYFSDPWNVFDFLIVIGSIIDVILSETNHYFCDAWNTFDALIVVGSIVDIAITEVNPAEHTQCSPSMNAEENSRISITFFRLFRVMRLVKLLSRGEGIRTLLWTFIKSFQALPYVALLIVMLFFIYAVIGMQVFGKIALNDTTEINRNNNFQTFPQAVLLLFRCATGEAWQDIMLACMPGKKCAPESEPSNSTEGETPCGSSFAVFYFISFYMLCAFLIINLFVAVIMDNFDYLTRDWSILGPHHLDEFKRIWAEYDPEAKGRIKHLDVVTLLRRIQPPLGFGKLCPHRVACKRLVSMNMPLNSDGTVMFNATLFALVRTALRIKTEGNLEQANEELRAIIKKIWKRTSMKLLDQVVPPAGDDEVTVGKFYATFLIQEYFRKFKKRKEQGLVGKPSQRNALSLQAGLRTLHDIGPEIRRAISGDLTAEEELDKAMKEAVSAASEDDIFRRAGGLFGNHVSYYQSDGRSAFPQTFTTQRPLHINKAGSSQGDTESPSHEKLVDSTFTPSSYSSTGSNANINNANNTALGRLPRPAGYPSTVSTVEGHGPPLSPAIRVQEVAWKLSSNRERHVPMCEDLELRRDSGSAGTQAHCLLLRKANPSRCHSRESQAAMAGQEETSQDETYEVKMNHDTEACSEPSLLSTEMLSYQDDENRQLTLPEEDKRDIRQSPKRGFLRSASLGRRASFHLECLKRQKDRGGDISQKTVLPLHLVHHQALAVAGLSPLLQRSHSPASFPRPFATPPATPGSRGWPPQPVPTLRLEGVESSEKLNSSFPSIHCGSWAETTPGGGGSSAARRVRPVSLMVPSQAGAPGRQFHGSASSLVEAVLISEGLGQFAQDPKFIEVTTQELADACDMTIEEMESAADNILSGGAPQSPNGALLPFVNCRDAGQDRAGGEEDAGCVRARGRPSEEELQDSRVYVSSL

As for `O=C(NC[C@H](c1ccc(Cl)cc1)N1CCOCC1)c1sc(-c2ncccn2)nc1C(F)(F)F`, the half-inhibitory concentration (IC50) in [1] stood at 2.4 nM. Besides, the Ki in series [2] worked out at 55 nM; in [3] it was 13 nM. In addition, testing at 0.03 µM in [4] gave an inhibition of 67%. In series [5], the inhibition at 0.1 µM was found to be 80%. Also, the CLint scaled at 1 µM in series [6] is 80 mL/min/kg. For the same compound, the “inhibition (INH)” value in series [7], in series [9], in series [10] and in series [18] was “Not Active” throughout. In [8], the TDI entry was “Not Active”. For the same compound, the Vdss in series [11] turned out to be 0.95 L/kg. Besides, the values for the maximum concentration (Cmax) in series [12], in [19] and in [21] were 2700 nM, 39600 nM and 61600 nM, respectively. Besides, the bioavailability in [13] was at least 100%. The “Cp(f)” value is 381 nM in series [14], 414 nM in series [15], 556 nM in series [16] and 497 nM in [17]. In series [20], this compound gave a CLint scaled at 1 h, 1 µM of 43.3 mL/min/kg.
